The subject of one data set is nitroreductase. Kind of data set: (§1) Half life in phosphate buffer at pH 7 at 37 degC assessed as reduction by Escherichia coli nitroreductase by NR assay. In kind it is ADME. Conditions: Escherichia coli, Escherichia coli nitroreductase in phosphate buffer. A digest of the protocol: (§2)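 Substrate at 0.2 mM with 1 mM NADH in 10 mM sodium phosphate buffer, pH 7.0, at 37 °C. Reaction started by adding 1.8 µg E. coli nitroreductase; 2 mM cysteine added for one compound. Aliquots taken at intervals, quenched with acetonitrile, frozen, then analysed by HPLC. Half-life calculated from substrate disappearance.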

In data set [1] the test system is SK-OV-3. Description: Ratio for antiproliferative activity against NTR- SKOV3 cells to NTR+ SKOV3 cells infected with 100 pfu/cell retrovirus after 18 hrs. In kind it is functional, Homo sapiens.
In data set [2] the test system is SK-OV-3. Description: Antiproliferative activity against human SKOV3 cells infected with 100 pfu/cell retrovirus after 18 hrs. The class given is functional, cell-based.
In data set [3] the test system is SK-OV-3. Kind of data set: Antiproliferative activity against human SKOV3 cells after 18 hrs. The class given is functional, cell-based. A digest of the protocol:
(§3)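 SKOV3 ovarian carcinoma cells stably transduced with a retroviral NTR vector and selected with 1 mg/mL G418, compared with parental SKOV3. Plated at 20 000 cells/well and allowed to adhere 24 h. Prodrug range given for 18 h, then replaced with drug-free medium. MTT survival read 2 days later. Ratio is NTR⁻/NTR⁺ IC50.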

The subject of data set [4] is SK-OV-3. Description: Ratio for antiproliferative activity against NTR- SKOV3 cells to NTR+ SKOV3 cells infected with 10 pfu/cell retrovirus after 18 hrs. The class given is functional, Homo sapiens.
In data set [5] the test system is V79. Description: Antiproliferative activity against chinese hamster V79 cells after 72 hrs. In kind it is functional, cell-based, Cricetulus griseus. A digest of the protocol: (§4)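 V79 Chinese hamster fibroblasts: NTR⁺ cells stably transfected with a bicistronic NTR/puromycin-resistance vector and kept under puromycin selection; vector-only NTR⁻ controls. Seeded 1000 cells/well, recovered 24 h, then exposed to serially diluted drug for 3 days at 37 °C, initially up to 100 µM. SRB stain read at 570 nm. IC50 interpolated; ratio is NTR⁻/NTR⁺ IC50.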

Data set [6] has as its system SK-OV-3. Kind of data set: Antiproliferative activity against human SKOV3 cells infected with 10 pfu/cell retrovirus after 18 hrs. The class given is functional, cell-based. As to conditions: SK-OV-3, 18 h.
Data set [7] concerns V79. Kind of data set: Antiproliferative activity against NTR expressing chinese hamster V79 cells after 72 hrs. In kind it is functional, cell-based, Cricetulus griseus. A digest of the protocol:
as §4

Data set [8] concerns V79. Kind of data set: Antiproliferative activity against chinese hamster V79 cells after 1 hr. In kind it is functional, cell-based. Conditions: Cricetulus griseus, V79, 1 h. A digest of the protocol: (§5)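 Same stable NTR⁺ and vector-only NTR⁻ V79 pair, seeded 1000 cells/well and recovered 24 h. Cells exposed to drug for 1 h only, initially up to 100 µM, then given drug-free medium. SRB viability was read 3 days after drug addition. IC50 is the concentration giving 50% of control cell number; ratio is NTR⁻/NTR⁺.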

Data set [9] relates to V79. Description: Ratio for antiproliferative activity against NTR- V79 cells to NTR+ V79 cells after 72 hrs. The class given is functional, Cricetulus griseus. A digest of the protocol: as §4
The subject of data set [10] is V79. Kind of data set: Antiproliferative activity against NTR expressing chinese hamster V79 cells after 1 hr. The class given is functional, cell-based, Cricetulus griseus. A digest of the protocol: as §5
Data set [11] relates to V79. Description: Ratio for antiproliferative activity against NTR- V79 cells to NTR+ V79 cells after 1 hr. The class given is functional, cell-based, Cricetulus griseus. A digest of the protocol: as §5
Data set [12] relates to SK-OV-3. Description: Antiproliferative activity against NTR expressing human SKOV3 cells after 18 hrs. The class given is functional, cell-based. A digest of the protocol:
as §3

Data set [13] concerns SK-OV-3. Kind of data set: Ratio for antiproliferative activity against NTR- SKOV3 cells to NTR+ SKOV3 cells after 18 hrs. The class given is functional, Homo sapiens. A digest of the protocol: as §3
The nature of data set [14]: as §1. In kind it is ADME. As to conditions: buffer. A digest of the protocol: as §2
Data set [15] relates to SK-OV-3. Kind of data set: Antiproliferative activity against NTR expressing human SKOV3 cells […] after 18 hrs. In kind it is functional, cell-based.

`NP(=O)(OCc1ccc([N+](=O)[O-])cc1)N(CCCl)CCCl` (racemic): the half-life in the data set with nitroreductase turned out to be 2.3 min. For the same compound, the Ratio in the data set with SK-OV-3 [1] was more than 830; in the data set with SK-OV-3 [4] it was more than 160; in the data set with V79 [9] it was 170000; in the data set with V79 [11], more than 10000; with SK-OV-3 [13], more than 5600. Moreover, the 50% inhibitory concentration (IC50) with SK-OV-3 [2] (Homo sapiens, SK-OV-3, 18 h) was more than 1000 µM; in the data set on SK-OV-3 [3] (Homo sapiens, SK-OV-3, 18 h), more than 890 µM; with V79 [5] (Cricetulus griseus, V79, 72 h), 67 µM; with SK-OV-3 [6], more than 1000 µM; in the data set on V79 [7] (Cricetulus griseus, V79, 72 h) it was 0.0004 µM; with V79 [8] it was more than 100 µM. In addition, the IC50 with V79 [10] (Cricetulus griseus, V79, 1 h) turned out to be 0.01 µM; with SK-OV-3 [12] (Homo sapiens, SK-OV-3, 18 h), 0.16 µM.

`O=[N+]([O-])c1ccc(C2CCNP(=O)(N(CCCl)CCCl)N2)cc1` (racemic; cis): the half-life in the data set with nitroreductase came out at 6.4 min. The IC50 in the data set with V79 [5] (Cricetulus griseus, V79, 72 h) came out at 56.8 µM; with V79 [7] (v79) it was 4.6 µM. Besides, in the data set on V79 [9], the Ratio worked out at 12.

As for `O=[N+]([O-])c1ccc(C2CCOP(=O)(N(CCCl)CCCl)N2)cc1` (racemic; cis), the T1/2 in [14] is on record as 11.9 min. Besides, the figures for the Ratio with SK-OV-3 [1], in the data set with V79 [9] and in the data set on SK-OV-3 [13] were more than 1.9, more than 2.2 and more than 1.9, respectively. In addition, the IC50 with V79 [7] (v79) worked out at 45.3 µM; in the data set on SK-OV-3 [15] (sk-ov-3) it was 530 µM; in the data set with SK-OV-3 [12] (sk-ov-3), 530 µM.

For `O=[N+]([O-])c1ccc(C2CCNP(=O)(N(CCCl)CCCl)O2)cc1` (racemic; cis), in [14], the T1/2 is 5.2 min. In addition, the Ratio was 150 in the data set on SK-OV-3 [1], 29000 in the data set on V79 [9], more than 290 with V79 [11] and more than 440 with SK-OV-3 [13]. In addition, the half-maximal inhibitory concentration (IC50) with SK-OV-3 [2] (sk-ov-3) is 680 µM; with SK-OV-3 [3] (sk-ov-3), more than 930 µM; in the data set on V79 [5] (v79), 832 µM; with V79 [7] (v79), 0.029 µM; in the data set with V79 [10] (v79), 0.34 µM; in the data set with SK-OV-3 [15] (sk-ov-3), 4.7 µM.

Turning to `O=[N+]([O-])c1ccc(C2CCNP(=O)(N(CCCl)CCCl)N2)cc1` (racemic; trans), the T1/2 in data set [14] was 4.2 min. The figures for the IC50 in the data set on V79 [5] (v79) and with V79 [7] (v79) were more than 100 µM and 48.3 µM, respectively. Besides, the Ratio in the data set with V79 [9] is more than 2.1.

Consider `O=[N+]([O-])c1ccc(C2CCOP(=O)(N(CCCl)CCCl)N2)cc1` (racemic; trans), for which the T1/2 in data set [14] is listed as 2.9 min. Besides, the Ratio is more than 4.5 in the data set on SK-OV-3 [1], more than 1.9 with V79 [9] and more than 4.8 in the data set with SK-OV-3 [13]. Besides, the half-maximal inhibitory concentration (IC50) in the data set with SK-OV-3 [2] (Homo sapiens, SK-OV-3, 18 h) was more than 1000 µM; with SK-OV-3 [3] (Homo sapiens, SK-OV-3, 18 h), more than 1000 µM; in the data set on V79 [5] (Cricetulus griseus, V79, 72 h), more than 100 µM; with V79 [7] (Cricetulus griseus, V79, 72 h), 51.5 µM; in the data set on SK-OV-3 [15] (sk-ov-3), 220 µM; with SK-OV-3 [12] (sk-ov-3), 210 µM.

As to `O=[N+]([O-])c1ccc(C2CCNP(=O)(N(CCCl)CCCl)O2)cc1` (racemic; trans), the half-life with nitroreductase was 3.9 min. Moreover, the Ratio in the data set on SK-OV-3 [1] is reported as more than 200; in the data set with V79 [9], 23000; in the data set on V79 [11], more than 590; in the data set with SK-OV-3 [13], 270. Also, the IC50 with SK-OV-3 [2] (Homo sapiens, SK-OV-3, 18 h) was more than 1000 µM; in the data set on SK-OV-3 [3] (Homo sapiens, SK-OV-3, 18 h), 570 µM; in the data set on V79 [5] (Cricetulus griseus, V79, 72 h) it was 608 µM; with V79 [7] (Cricetulus griseus, V79, 72 h) it was 0.027 µM; with V79 [8] it was more than 100 µM; in the data set with V79 [10] (Cricetulus griseus, V79, 1 h) it was 0.17 µM. For the same compound, the IC50 in the data set with SK-OV-3 [15] (Homo sapiens, SK-OV-3, 18 h) worked out at 5 µM; with SK-OV-3 [12] (Homo sapiens, SK-OV-3, 18 h) it was 2.1 µM.

Regarding `O=P1(N(CCCl)CCCl)NC(OO)CCO1` (stereo not given) [PERFOSFAMIDE], the IC50 in the data set on V79 [5] (Cricetulus griseus, V79, 72 h) turned out to be 3.1 µM; with V79 [7] (Cricetulus griseus, V79, 72 h), 2.7 µM. Moreover, the Ratio in the data set with V79 [9] came out at 1.1.

Take `NC(=O)c1cc(N2CC2)c([N+](=O)[O-])cc1[N+](=O)[O-]` [TRETAZICAR]: the half-life in the data set with nitroreductase was 5 min. For the same compound, the Ratio is given as more than 210 with SK-OV-3 [1]; 12 in the data set with SK-OV-3 [4]; 7100 with V79 [9]; more than 320 in the data set with V79 [11]; more than 400 with SK-OV-3 [13]. Also, the half-inhibitory concentration (IC50) in the data set with SK-OV-3 [2] (Homo sapiens, SK-OV-3, 18 h) was more than 1000 µM; in the data set with SK-OV-3 [3] (Homo sapiens, SK-OV-3, 18 h), more than 790 µM; with V79 [5] (Cricetulus griseus, V79, 72 h), 254 µM; in the data set with SK-OV-3 [6] it was 625 µM; in the data set on V79 [7] (Cricetulus griseus, V79, 72 h), 0.036 µM; in the data set with V79 [8] it was more than 100 µM. The IC50 in the data set on V79 [10] (Cricetulus griseus, V79, 1 h) was 0.31 µM; in the data set with SK-OV-3 [12] (Homo sapiens, SK-OV-3, 18 h), 2 µM.

The values above are taken from ChEMBL document CHEMBL1138079 (J Med Chem, 2006).
